Data taken from ChEMBL document CHEMBL3351317 (J Med Chem, 2014).

Experiment: Distribution coefficient, log D between 1-octonol and aqueous phosphate buffer at pH 7.4
Type: physicochemical
Conditions: 1-octanol/aqueous phosphate buffer
Outline: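 logD measured as distribution between 1-octanol and aqueous phosphate buffer, pH 7.4.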

Row | Compound | logD
1 | C[C@@H]1CN(c2nc(C(F)(F)F)no2)CCN1c1ncc(OCc2ccc(N=S(C)(C)=O)cc2F)cn1 | 3.4
2 | C[C@@H]1CN(C(=O)OC2(C(F)(F)F)COC2)CCN1c1ncc(OCc2ccc(CS(C)(=O)=O)cc2F)cn1 | 2.9
3 | C[C@@H]1CN(C(=O)OC2(C(F)(F)F)COC2)CCN1c1ncc(OCc2ccc(OS(C)(=O)=O)cc2F)cn1 | 3.7
4 | C[C@@H]1CN(C(=O)OC2(C(F)(F)F)COC2)CCN1c1ncc(OCc2ccc(S(C)(=O)=O)cc2F)cn1 | 3
5 | CC(C)c1noc(N2CCN(c3ncc(OCc4ccc(CS(C)(=O)=O)cc4F)cn3)[C@H](C)C2)n1 | 3.1
6 | CC(C)c1noc(N2CCN(c3ncc(OCc4ccc(S(C)(=O)=O)cc4F)cn3)[C@H](C)C2)n1 | 3.4
